Measured values as given in ChEMBL document CHEMBL1142057, “Inhibition of the G2 DNA damage checkpoint by oliveroline isolated from Duguetia odorata” (J Nat Prod, 2007).
Active and inactive are the calls of the source. No cut-off for these calls is given here.

Assays:
MCF7 [1] = experiment: Inhibition of cell proliferation in MCF7 mp53 cells in absence of 6.5 Gy [60Co]-induced DNA damage; assay type: functional, cell-based; conditions: Homo sapiens
In short: (§1)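 MCF-7 mp53 cells seeded at 1000 cells/well and grown overnight. Compound applied over a concentration range for 24 h (DMSO ≤1% final), then irradiated with 0 or 6.5 Gy. Compound removed 24 h later and cells grown in fresh medium until untreated cells neared confluence (typically 4-6 days). Proliferation read by MTT, 2 h at 37 °C, SDS/DMF solubilisation, absorbance 570 nm. IC50 reported.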

MCF7 [2] = experiment: Inhibition of 6.5 Gy [60Co]-induced G2 DNA damage check point in MCF7 mp53 cells; assay type: functional, cell-based; conditions: Homo sapiens
In short: (§2)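 MCF-7 mp53 cells seeded at 2 × 10^5 cells/dish, cultured 24 h, then given 6.5 Gy (60Co, 1.2 Gy/min). Sixteen hours later (90% in G2), compound added with 100 ng/mL nocodazole for 8 h. Cells fixed in 70% EtOH, stained with mitosis-specific antibody GF-7 and propidium iodide. 20 000 events per sample read by flow cytometry as % cells escaping G2 arrest. DMSO carrier control.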

MCF7 [3] = experiment: Inhibition of 6.5 Gy [60Co]-induced G2 DNA damage check point in MCF7 mp53 cells at >10 uM; assay type: functional, cell-based; conditions: Homo sapiens; in short: as §2
MCF7 [4] = experiment: Inhibition of cell proliferation in MCF7 mp53 cells in presence of 6.5 Gy [60Co]-induced DNA damage; assay type: functional, cell-based; conditions: Homo sapiens; in short: as §1
MCF7 [5] = experiment: Inhibition of 6.5 Gy [60Co]-induced G2 DNA damage check point in MCF7 mp53 cells at 10 uM; assay type: functional, Homo sapiens; design: scale not given: the % may be the effect or the level left; in short: as §2
MCF7 [6] = experiment: Inhibition of 6.5 Gy [60Co]-induced G2 DNA damage check point in MCF7 mp53 cells at 50 uM; assay type: functional, Homo sapiens; design: scale not given: the % may be the effect or the level left; in short: as §2
[7] = target: T1, Serine/threonine-protein kinase Chk1 (Homo sapiens) (UniProt O14757); experiment: Inhibition of Chk1
T1 sequence (whole entry): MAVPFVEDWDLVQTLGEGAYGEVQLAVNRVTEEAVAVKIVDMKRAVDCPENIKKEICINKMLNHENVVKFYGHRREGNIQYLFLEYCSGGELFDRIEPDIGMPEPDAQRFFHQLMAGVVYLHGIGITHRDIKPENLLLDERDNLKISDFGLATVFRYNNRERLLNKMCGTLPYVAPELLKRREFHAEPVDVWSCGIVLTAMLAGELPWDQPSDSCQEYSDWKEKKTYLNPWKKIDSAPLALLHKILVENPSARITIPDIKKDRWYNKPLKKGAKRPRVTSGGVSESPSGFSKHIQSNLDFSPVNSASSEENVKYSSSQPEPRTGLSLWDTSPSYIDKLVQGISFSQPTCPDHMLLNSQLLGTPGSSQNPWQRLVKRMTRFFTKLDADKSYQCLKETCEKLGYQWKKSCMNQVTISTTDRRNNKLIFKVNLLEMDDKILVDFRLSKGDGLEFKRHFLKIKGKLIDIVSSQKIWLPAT

`COc1cc2c(cc1OC)-c1cc3cc(OC)c(OC)cc3c[n+]1CC2` [PSEUDOPALMATINE] was tested, and the IC50 (MCF7 [1]) was 250 µM, the Activity (MCF7 [2]) was “inactive” and the Activity (MCF7 [3]) was “inactive”. For the same compound, the IC50 (MCF7 [4]) was 80 µM.

For `COc1cc2c(cc1O)CC[n+]1cc3cc(OC)c(OC)cc3cc1-2` [DEHYDRODISCRETINE], the IC50 (MCF7 [1]) was 25 µM, the Activity (MCF7 [2]) was “inactive” and the Activity (MCF7 [3]) was “inactive”. The IC50 (MCF7 [4]) was 7 µM.

For `O=C1NC(=O)c2c1c1c3ccccc3[nH]c1n1cncc21` [ISOGRANULATIMIDE], the Activity (MCF7 [5]) was 35%.

For `CN1CCc2cc3c(c4c2[C@H]1[C@@H](O)c1ccccc1-4)OCO3` [OLIVEROLINE], the IC50 (MCF7 [1]) was 45 µM, the Activity (MCF7 [2]) was “Dose-dependent effect” and the Activity (MCF7 [3]) was “Active”. The Activity (MCF7 [6]) was 35%, the Activity [7] was “inactive” and the IC50 (MCF7 [4]) was 20 µM.
